Assay results published in ChEMBL document CHEMBL3352265, “Potentially bioactive organotin(IV) compounds: synthesis, characterization, in vitro bioactivities and interaction with SS-DNA” (Eur J Med Chem, 2014).
Converted amounts (≈) assume the structure as drawn. The source made the active and inactive calls. The rule behind the calls is not given here.

Columns and labels:
[1] = system: Agrobacterium tumefaciens; experiment: Antitumor activity against Agrobacterium tumefaciens -induced tumor at 1000 ug/ml after 21 days by potato disc bioassay technique; assay type: functional
Outline: (§1)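 Potato disc assay with 48 h culture of A. tumefaciens At-10. Inoculum contained compound at […]. Red-skinned potatoes sterilized in 0.1% HgCl2; 8 mm × 4 mm discs placed ten per 1.5% agar plate, […] each. Incubated at 28 °C in the dark for 21 days, in triplicate. Discs stained with Lugol's and tumors counted. Percent inhibition calculated against the negative control.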

[2] = system: Agrobacterium tumefaciens; experiment: Antitumor activity against Agrobacterium tumefaciens -induced tumor at 100 ug/ml after 21 days by potato disc bioassay technique; assay type: functional; outline: as §1
[3] = system: Agrobacterium tumefaciens; experiment: Antitumor activity against Agrobacterium tumefaciens -induced tumor at 10 ug/ml after 21 days by potato disc bioassay technique; assay type: functional; outline: as §1
Artemia salina = experiment: Cytotoxicity in brine shrimp assessed as mortality after 24 hrs; assay type: functional
Escherichia coli [4] = experiment: Antibacterial activity against Escherichia coli ATCC 15224 at 40 mg/mL after 24 hrs by disc diffusion method; assay type: functional; settings: for zone of inhibition at 40000 µg/mL: ATCC 15224, 24 h, read-out: DIZ
Outline: (§2)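 Disc diffusion. Strains grown in nutrient broth at 37 °C for 24 h. 1% culture (about 10^6 CFU/mL) mixed into nutrient agar at 45 °C and poured. 4 mm paper discs received compound at 40 mg/mL stock in DMSO; final concentrations tested were […]. DMSO served as negative control, roxithromycin and cefixime as positive controls. Triplicate plates incubated at 37 °C for 24 h. Complete-inhibition zone diameter (mm) recorded as the mean of 3.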

Staphylococcus aureus [5] = experiment: Antibacterial activity against Staphylococcus aureus ATCC 6538 at 40 mg/mL after 24 hrs by disc diffusion method; assay type: functional; settings: for zone of inhibition at 40000 µg/mL: ATCC 6538, 24 h, read-out: DIZ; outline: as §2
Klebsiella aerogenes [6] = experiment: Antibacterial activity against Enterobacter aerogenes ATCC 13048 at 40 mg/mL after 24 hrs by disc diffusion method; assay type: functional; settings: for zone of inhibition at 40000 µg/mL: ATCC 13048, 24 h, read-out: DIZ; outline: as §2
Salmonella typhimurium [7] = experiment: Antibacterial activity against Salmonella typhimurium ATCC 14028 at 40 mg/mL after 24 hrs by disc diffusion method; assay type: functional; settings: for inhibition zone (IZ): Salmonella enterica subsp. enterica serovar Typhimurium; for zone of inhibition at 40000 µg/mL: Salmonella enterica, ATCC 14028, 24 h, read-out: DIZ; outline: as §2
[8] = system: Bordetella bronchiseptica; experiment: Antibacterial activity against Bordetella bronchiseptica ATCC 4617 at 40 mg/mL after 24 hrs by disc diffusion method; assay type: functional; settings: for zone of inhibition at 40000 µg/mL: ATCC 4617, 24 h, read-out: DIZ; outline: as §2
Bacillus spizizenii [9] = experiment: Antibacterial activity against Bacillus subtilis ATCC 6633 at 40 mg/mL after 24 hrs by disc diffusion method; assay type: functional; settings: for zone of inhibition at 40000 µg/mL: ATCC 6633, 24 h, read-out: DIZ; outline: as §2
Escherichia coli [10] = experiment: Antibacterial activity against Escherichia coli ATCC 15224 after 18 hrs by microdilution method; assay type: functional
Outline: (§3)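 Broth microdilution. Twofold dilutions in culture broth at […]. Each well inoculated with bacterial suspension (10^8 CFU/mL, about 10^5 CFU/well). Sterility control and growth control (broth plus DMSO) included. Incubated at 36 °C for 18 h, in triplicate. MIC taken as the lowest concentration inhibiting growth, given in micrograms per mL.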

Salmonella typhimurium [11] = experiment: Antibacterial activity against Salmonella typhimurium ATCC 14028 after 18 hrs by microdilution method; assay type: functional; settings: Salmonella enterica subsp. enterica serovar Typhimurium; outline: as §3
Bacillus spizizenii [12] = experiment: Antibacterial activity against Bacillus subtilis ATCC 6633 after 18 hrs by microdilution method; assay type: functional; outline: as §3
Aspergillus niger [13] = experiment: Antifungal activity against Aspergillus niger FCBP 0198 at 40 mg/mL after 7 days by disc diffusion method; assay type: functional
Outline: (§4)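 Disc diffusion on SDA. Fungi cultured at 28 °C for 24 h. 4 mm discs received compound at 40 mg/mL stock in DMSO. DMSO served as negative control, terbinafine as positive control. Plates incubated at 28 °C for 7 days. Growth diameter (mm) measured and inhibition calculated against the negative control. MIC taken as the lowest concentration with no growth.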

Aspergillus fumigatus [14] = experiment: Antifungal activity against Aspergillus fumigatus FCBP 66 at 40 mg/mL after 7 days by disc diffusion method; assay type: functional; outline: as §4
Aspergillus flavus = experiment: Antifungal activity against Aspergillus flavus FCBP 0064 at 40 mg/mL after 7 days by disc diffusion method; assay type: functional; outline: as §4
Mucor = experiment: Antifungal activity against Mucor FCBP 0400 at 40 mg/mL after 7 days by disc diffusion method; assay type: functional; outline: as §4
Staphylococcus aureus [15] = experiment: Antibacterial activity against Staphylococcus aureus ATCC 6538 after 18 hrs by microdilution method; assay type: functional; outline: as §3
Klebsiella aerogenes [16] = experiment: Antibacterial activity against Enterobacter aerogenes ATCC 13048 after 18 hrs by microdilution method; assay type: functional, organism-based; outline: as §3
[17] = system: Bordetella bronchiseptica; experiment: Antibacterial activity against Bordetella bronchiseptica ATCC 4617 after 18 hrs by microdilution method; assay type: functional; outline: as §3
Aspergillus niger [18] = experiment: Antifungal activity against Aspergillus niger FCBP 0198 after 7 days by disc diffusion method; assay type: functional, organism-based; outline: as §4
Aspergillus fumigatus [19] = experiment: Antifungal activity against Aspergillus fumigatus FCBP 66 after 7 days by disc diffusion method; assay type: functional, organism-based; outline: as §4
Escherichia coli [20] = experiment: Induction of Escherichia coli pBR322 DNA damage assessed as open circular form at 1000 ug/ml after 60 mins by gel electrophoresis
Escherichia coli [21] = experiment: Induction of Escherichia coli pBR322 DNA damage assessed as open circular form at 100 ug/ml after 60 mins by gel electrophoresis
Escherichia coli [22] = experiment: Induction of Escherichia coli pBR322 DNA damage assessed as open circular form at 10 ug/ml after 60 mins by gel electrophoresis
Escherichia coli [23] = experiment: Induction of Escherichia coli pBR322 DNA damage assessed as open circular form at 1 ug/ml after 60 mins by gel electrophoresis

Compound	Activity [1] [%]	Activity [2] [%]	Activity [3] [%]	inhibition zone (IZ) (Escherichia coli [4]) [mm]	inhibition zone (IZ) (Staphylococcus aureus [5]) [mm]	inhibition zone (IZ) (Klebsiella aerogenes [6]) [mm]	inhibition zone (IZ) (Salmonella typhimurium [7]) [mm]	inhibition zone (IZ) [8] [mm]	inhibition zone (IZ) (Bacillus spizizenii [9]) [mm]	MIC (Escherichia coli [10]) [µg/mL]	MIC (Salmonella typhimurium [11]) [µg/mL]	MIC (Bacillus spizizenii [12]) [µg/mL]	inhibition zone (IZ) (Aspergillus niger [13]) [mm]	inhibition zone (IZ) (Aspergillus fumigatus [14]) [mm]	inhibition zone (IZ) (Aspergillus flavus) [mm]	inhibition zone (IZ) (Mucor) [mm]	LD50 (Artemia salina) [µg/mL]	MIC (Staphylococcus aureus [15]) [µg/mL]	MIC (Klebsiella aerogenes [16]) [µg/mL]	MIC [17] [µg/mL]	other results
CC[C@]1(O)C[C@H]2CN(CCc3c([nH]c4ccccc34)[C@@](C(=O)OC)(c3cc4c(cc3OC)N(C=O)[C@H]3[C@@](O)(C(=O)OC)[C@H](OC(C)=O)[C@]5(CC)C=CCN6CC[C@]43[C@@H]65)C2)C1 [VINCRISTINE]	100	100	100	–	–	–	–	–	–	–	–	–	–	–	–	–	–	–	–	–	–
COc1cccc2c1C(=O)c1c(O)c3c(c(O)c1C2=O)C[C@@](O)(C(=O)CO)C[C@@H]3O[C@H]1C[C@H](N)[C@H](O)[C@H](C)O1 [DOXORUBICIN]	–	–	–	–	–	–	–	–	–	–	–	–	–	–	–	–	–	–	–	–	LC50 (Artemia salina; read-out: LD50 (the source's name)): 0.434 µg/mL (≈ 0.798 µM)
Dioctylstannanediyl bis(4-(2-methoxyphenylamino)-4-oxobutanoate)	65.5	44.9	31.2	10	0	0	12	11	9	200	150	200	0	0	0	0	0.499	–	–	–	–
CC[C@H]1OC(=O)[C@H](C)[C@@H](O[C@H]2C[C@@](C)(OC)[C@@H](O)[C@H](C)O2)[C@H](C)[C@@H](O[C@@H]2O[C@H](C)C[C@H](N(C)C)[C@H]2O)[C@](C)(O)C[C@@H](C)/C(=N\OCOCCOC)[C@H](C)[C@@H](O)[C@]1(C)O [ROXITHROMYCIN]	–	–	–	–	–	–	–	–	–	–	–	–	–	–	–	–	–	–	–	–	zone of inhibition at 40000 µg/mL (Escherichia coli [4]): 14 mm; zone of inhibition at 40000 µg/mL (Staphylococcus aureus [5]): 14 mm; zone of inhibition at 40000 µg/mL (Klebsiella aerogenes [6]): 12 mm; zone of inhibition at 40000 µg/mL (Salmonella typhimurium [7]): 16 mm; zone of inhibition at 40000 µg/mL [8]: 19 mm; zone of inhibition at 40000 µg/mL (Bacillus spizizenii [9]): 10 mm
C=CC1=C(C(=O)O)N2C(=O)[C@@H](NC(=O)/C(=N\OCC(=O)O)c3csc(N)n3)[C@H]2SC1 [CEFIXIME]	–	–	–	–	–	–	–	–	–	–	–	–	–	–	–	–	–	–	–	–	zone of inhibition at 40000 µg/mL (Escherichia coli [4]): 24 mm; zone of inhibition at 40000 µg/mL (Staphylococcus aureus [5]): 26 mm; zone of inhibition at 40000 µg/mL (Klebsiella aerogenes [6]): 10 mm; zone of inhibition at 40000 µg/mL (Salmonella typhimurium [7]): 26 mm; zone of inhibition at 40000 µg/mL [8]: 13 mm; zone of inhibition at 40000 µg/mL (Bacillus spizizenii [9]): 25 mm
Dibutylstannanediyl bis(4-(2-methoxyphenylamino)-4-oxobutanoate)	88.3	65.5	50.2	17	14	27	17	20	22	50	50	50	14	12	0	0	0.611	100	25	50	MIC (Aspergillus niger [18]): 150 µg/mL; MIC (Aspergillus fumigatus [19]): 200 µg/mL; Activity (Escherichia coli [20]): inactive; Activity (Escherichia coli [21]): inactive; Activity (Escherichia coli [22]): inactive; Activity (Escherichia coli [23]): inactive
Dimethylstannanediyl bis(4-(2-methoxyphenylamino)-4-oxobutanoate)	91.4	62.9	43.2	16	17	21	16	19	18	50	150	100	15	0	0	0	2.89	100	100	50	MIC (Aspergillus niger [18]): 200 µg/mL; Activity (Escherichia coli [20]): Active; Activity (Escherichia coli [21]): Active; Activity (Escherichia coli [22]): Active; Activity (Escherichia coli [23]): Active
Dibenzylstannanediyl bis[4-(2-methoxyphenylamino)-4-oxobutanoate]	87.1	52	19.3	16	20	14	0	19	11	50	–	200	11	0	0	0	1.1	100	150	50	MIC (Aspergillus niger [18]): 200 µg/mL; Activity (Escherichia coli [20]): Active; Activity (Escherichia coli [21]): Active; Activity (Escherichia coli [22]): Active; Activity (Escherichia coli [23]): Active
CN(C/C=C/C#CC(C)(C)C)Cc1cccc2ccccc12 [TERBINAFINE]	–	–	–	–	–	–	–	–	–	–	–	–	–	–	–	–	–	–	–	–	zone of inhibition at 40000 µg/mL (Aspergillus niger [13]; FCBP 0198, 168 h, read-out: DIZ): 35 mm; zone of inhibition at 40000 µg/mL (Aspergillus fumigatus [14]; FCBP 66, 168 h, read-out: DIZ): 35 mm; zone of inhibition at 40000 µg/mL (Aspergillus flavus; FCBP 0064, 168 h, read-out: DIZ): 35 mm; zone of inhibition at 40000 µg/mL (Mucor; FCBP 0400, 168 h, read-out: DIZ): 32 mm
